For series [1] the following is noted: cited from earlier work.
Series [2] has as its target T1, DUSP5 PD (Homo sapiens, UniProt Q16690).
T1 sequence (Q16690 178-319 limits assumed): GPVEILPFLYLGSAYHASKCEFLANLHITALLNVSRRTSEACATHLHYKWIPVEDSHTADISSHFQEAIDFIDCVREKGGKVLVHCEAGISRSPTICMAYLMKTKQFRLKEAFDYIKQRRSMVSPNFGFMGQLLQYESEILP
Description: Reaction progress curve analysis of irreversible DUSP5 PD inactivation. Type of series: biochemical.

Series [3] relates to ulcerative hemangioma. The conditions noted are these: topical use in the clinic; cited from earlier work.
Series [4] can be described thus: Nephelometry. Type of series: physicochemical. The note with it: assay buffer pH 7.5 without vs with 1 mM DTT. The method in brief: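 Aggregation was tested in 96-well plates using substrate-free assay buffer at pH 7.5, without or with 1 mM DTT. Serially diluted compound was added to give final concentrations of 1–100 μM or 1–300 μM, depending on compound.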
In series [5] the target is T1, DUSP5 PD. Description: Spectral analysis of other xanthene dyes binding to DUSP5 PD protein. The conditions noted are these: 4 μM compound, 4 μM protein. The method in brief: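 Each test compound at 4 μM in assay buffer, without or with 1 mM DTT, in 2 mL quartz cuvettes. Absorbance was scanned at 1 nm intervals from 400 to 600 nm. DUSP5 PD was then added to a final 4 μM and the sample rescanned. Blanks were buffer with or without DTT, plus buffer with 4 μM protein. Spectra without protein were subtracted from spectra with protein to give difference spectra.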

In series [6] the target is T2, GST-DUSP5 (full length DUSP5, pERK substrate) (Homo sapiens, UniProt Q16690).
T2 sequence (Q16690 1-384): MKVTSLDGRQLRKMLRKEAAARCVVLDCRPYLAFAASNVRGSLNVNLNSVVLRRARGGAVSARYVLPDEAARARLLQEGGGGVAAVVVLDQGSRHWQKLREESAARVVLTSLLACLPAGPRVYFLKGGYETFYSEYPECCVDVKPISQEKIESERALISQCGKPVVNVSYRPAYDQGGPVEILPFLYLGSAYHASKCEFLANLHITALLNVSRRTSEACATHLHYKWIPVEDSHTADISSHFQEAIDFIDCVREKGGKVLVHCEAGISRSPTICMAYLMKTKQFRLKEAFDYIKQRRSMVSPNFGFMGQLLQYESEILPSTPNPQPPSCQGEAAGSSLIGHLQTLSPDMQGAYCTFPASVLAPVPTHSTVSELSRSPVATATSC
Description: In vitro ERK dephosphorylation Western blot assay. The series is classed as biochemical. For orientation: In western blotting, separated proteins are transferred to a membrane and probed.

Series [7] concerns the target T1, DUSP5 PD. Description: DUSP5 phosphatase domain pNPP assay, IC50 from initial velocities. The conditions noted are these: IC50 against DUSP5 PD activity, mean ± SD. The series is classed as biochemical. The method, boiled down:
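Recombinant DUSP5 phosphatase domain in 100 mM Tris, 100 mM NaCl, 5 mM MgCl2, pH 7.5, without or with 1 mM DTT, using 5 mM pNPP (near Km). Compound was serially diluted and enzyme added from a 25 μM stock. After 0, 30 or 60 min dark incubation, A405 was read every 30 s for 10 min at 25°C. Blank-subtracted slopes were normalised to vehicle controls and fitted to equation 2. Three or four trials of triplicate wells.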

By LD50 is commonly meant the dose expected to kill half of the subjects tested. Usually kinact stands for the rate constant of inactivation at saturating inhibitor. The term kinact/KI denotes the second-order rate constant of inactivation. What is called IC50 is the midpoint of a concentration-inhibition curve. Higher therefore signals weaker potency in that assay. Take `O=C1OC2(c3ccccc31)c1cc(Br)c(O)c(Br)c1Oc1c2cc(Br)c(O)c1Br` [Eosin Y, 2’,4’,5’,7’-tetrabromofluorescein]: the LD50 in series [1] is on record as greater than 10 mmol/kg. Also, the Ki in series [2] was 43 µM. Moreover, the kinact in series [2] worked out at 0.0002 s⁻¹. For the same compound, in series [2] (absence of DTT), the “fold less effective than merbromin (time-dependent inhibition)” value was “roughly 10 fold”. The “Inhibitor mechanism (irreversible inactivation)” value in series [2] (with 1 mM DTT) was “single-step”; in series [2] (without DTT), “two-step”. In addition, the kinact/KI came to 0.9 ± 0.13 M⁻¹ s⁻¹ in series [2] (with 1 mM DTT, summary of data sets (Table 2)); 6.6 M⁻¹ s⁻¹ in series [2] (without DTT, fit shown in Fig. 5c/6c); 6.06 ± 2.43 M⁻¹ s⁻¹ in series [2] (without DTT, summary of data sets (Table 2)). Also, the “efficacy in ulcerative hemangioma patients” value in series [3] is recorded as “showed efficacy”. Also, the “effect of DTT addition on compound aggregation” value in series [4] was “little effect”. Moreover, the “spectral shift upon addition of DUSP5 PD protein” value in series [5] (with 1 mM DTT) is “not diminished”; in series [5] (without DTT), “spectrally shifted”. Also, the IC50 is 12.7 ± 3 µM in series [6]; greater than 100 µM in series [7] (with 1 mM DTT, 30 min incubation); greater than 100 µM in series [7] (with 1 mM DTT, 60 min incubation); 63.3 ± 6.9 µM in series [7] (without DTT, 30 min incubation); 37.6 ± 4.5 µM in series [7] (without DTT, 60 min incubation).

Source of the values: PMC6910256 (Journal of photochemistry and photobiology. A, Chemistry, 2019).
